Tests used:
Human alphaherpesvirus 1 [1] = experiment: Ability to reduce plaque formation of TK deficient herpes simplex virus type 1(HSV-1) by 50% in human embryonic lung fibroblast (HELF) cell cultures; type: functional; conditions: Human alphaherpesvirus 1, HELF; read-out: ID50 (the source's name)
Method in brief: (§1)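 HELF confluent monolayers infected 1 h at 37 °C (about 50–100 plaques per bottle) with HSV-1 clinical isolate strain 77 or TK-deficient HSV-1 B 2006. Then 0.5% w/v methocel overlay with 10% fetal calf serum plus compound, 3 days at 37 °C. Neutral red staining; ID50 in µmol/L read graphically as 50% plaque-number reduction.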

Human betaherpesvirus 5 = experiment: Ability to reduce plaque formation of human cytomegalovirus (HCMV) by 50% in human embryonic lung fibroblast (HELF) cell cultures; type: functional; conditions: Human betaherpesvirus 5, HELF; read-out: ID50 (the source's name)
Method in brief: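 Plaque reduction in HELF cells with laboratory HCMV strain Davis, plaques scored 8–12 days post-infection. ID50 is the concentration cutting plaque formation by 50%.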

Human alphaherpesvirus 2 = experiment: Ability to reduce plaque formation of herpes simplex virus type 2 (HSV-2) by 50% in human embryonic lung fibroblast (HELF) cell cultures; type: functional; conditions: Human alphaherpesvirus 2, HELF; read-out: ID50 (the source's name)
Method in brief: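 Clinical isolate HSV-2 strain 74 adsorbed 1 h at 37 °C onto confluent HELF monolayers, aiming at 50–100 plaques per bottle. Compound added in methocel (0.5% w/v) overlay containing 10% FCS; 2 days at 37 °C. Plaques visualised with neutral red. ID50 in µmol/L determined graphically as the concentration halving plaque counts.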

Human alphaherpesvirus 3 = experiment: Ability to reduce plaque formation of varicella zoster virus (VZV) by 50% in human embryonic lung fibroblast (HELF) cell cultures; type: functional; conditions: Human alphaherpesvirus 3, HELF; read-out: ID50 (the source's name)
Method in brief: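 Fresh clinical VZV isolate, strain 3/S.H., in HELF cells. Plaques counted 5–6 days post-infection. ID50 is the concentration reducing plaque formation by 50%.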

[2] = Minimum concentration not causing a microscopically detectable cytotoxic alteration of normal human embryonic lung fibroblast (HELF) morphology
Method in brief: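 Semiconfluent HELF monolayers, 24 h post-seeding, exposed 3 days at 37 °C to compound up to 1 mmol/L. Microscopic comparison with untreated controls; toxicity signs were cell detachment, monolayer destruction, or cells remaining semiconfluent. Value is the lowest concentration showing no detectable morphological alteration.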

Human alphaherpesvirus 1 [3] = experiment: Ability to reduce plaque formation of herpes simplex virus type 1 (HSV-1) by 50% in human embryonic lung fibroblast (HELF) cell cultures; type: functional; conditions: Human alphaherpesvirus 1, HELF; read-out: ID50 (the source's name); method in brief: as §1
[4] = Inhibitory dose for HELF cell proliferation during 3-day treatment period; type: functional; conditions: Homo sapiens, 72 h, read-out: ID50 (the source's name)

| Compound | IC50 (Human alphaherpesvirus 1 [1]) | IC50 (Human betaherpesvirus 5) | IC50 (Human alphaherpesvirus 2) | IC50 (Human alphaherpesvirus 3) | Toxicity [2] | IC50 (Human alphaherpesvirus 1 [3]) | IC50 [4] |
| --- | --- | --- | --- | --- | --- | --- | --- |
| Cc1cn([C@@H]2O[C@H](CO)[C@@H](O)[C@@H]2O)c(=O)[nH]c1=O | > 500 µM | > 500 µM | 1.65 µM | 0.53 µM | > 1000 µM | 0.64 µM | – |
| O=c1nc(OC(F)F)c(F)cn1[C@@H]1O[C@H](CO)[C@@H](O)[C@H]1O | – | – | > 500 µM | – | > 500 µM | 500 µM | – |
| O=c1nc(OC(F)F)ccn1[C@@H]1O[C@H](CO)[C@@H](O)[C@H]1O | – | – | > 1000 µM | – | > 1000 µM | > 1000 µM | – |
| O=c1nc(OC(F)F)c(I)cn1[C@@H]1O[C@H](CO)[C@@H](O)[C@@H]1O | – | – | 82 µM | – | > 1000 µM | 29 µM | – |
| O=c1nc(OC(F)F)c(Br)cn1[C@@H]1O[C@H](CO)[C@@H](O)[C@H]1O | – | – | > 250 µM | – | > 250 µM | > 250 µM | – |
| O=c1nc(OC(F)F)ccn1[C@@H]1O[C@H](CO)[C@@H](O)[C@@H]1O | – | – | > 1000 µM | – | > 1000 µM | 430 µM | – |
| O=c1nc(OC(F)F)c(I)cn1[C@@H]1O[C@H](CO)[C@@H](O)[C@H]1O | – | – | > 500 µM | – | > 500 µM | > 500 µM | – |
| O=c1nc(OC(F)F)c(Br)cn1[C@@H]1O[C@H](CO)[C@@H](O)[C@@H]1O | – | – | 17.6 µM | – | > 1000 µM | 3.6 µM | – |
| O=c1nc(OC(F)F)c(F)cn1[C@@H]1O[C@H](CO)[C@@H](O)[C@@H]1O | – | – | 300 µM | – | > 500 µM | 110 µM | – |
| O=c1[nH]c(=O)n([C@@H]2O[C@H](CO)[C@@H](O)[C@@H]2O)cc1Br | – | – | 7.9 µM | – | > 1000 µM | 1.35 µM | – |
| Cc1cn([C@H]2C[C@H](O)[C@@H](CO)O2)c(=O)nc1OC(F)F | – | – | > 1000 µM | – | > 1000 µM | > 1000 µM | – |
| O=c1nc(OC(F)F)c(Br)cn1[C@H]1C[C@H](O)[C@@H](CO)O1 | – | – | > 500 µM | – | > 500 µM | 130 µM | – |
| CCc1cn([C@H]2C[C@H](O)[C@@H](CO)O2)c(=O)nc1OC(F)F | – | – | > 1000 µM | – | > 1000 µM | > 1000 µM | – |
| O=c1[nH]c(=O)n([C@@H]2O[C@H](CO)[C@@H](O)[C@H]2O)cc1/C=C/Br | – | – | 49 µM | – | – | 0.115 µM | > 1000 µM |
| O=c1nc(OC(F)F)c(/C=C/Br)cn1C1O[C@H](CO)[C@@H](O)[C@@H]1O (some centres not stated) | – | – | > 500 µM | – | > 500 µM | 1.1 µM | – |
| O=c1[nH]c(=O)n(C2O[C@H](CO)[C@@H](O)[C@@H]2O)cc1I (some centres not stated) | – | – | 70 µM | – | > 500 µM | 51 µM | – |
| Cc1cn(C2O[C@H](CO)[C@@H](O)[C@@H]2O)c(=O)nc1OC(F)F (some centres not stated) | > 500 µM | > 500 µM | 3 µM | 1 µM | > 1000 µM | 0.8 µM | – |
| CCc1cn(C2O[C@H](CO)[C@@H](O)[C@@H]2O)c(=O)nc1OC(F)F (some centres not stated) | – | – | 210 µM | – | > 500 µM | 27 µM | – |
| Nc1nc2c(ncn2COCCO)c(=O)[nH]1 [ACYCLOVIR] | – | – | 1.6 µM | – | – | 0.48 µM | 360 µM |
| O=c1[nH]c(=O)n([C@H]2C[C@H](O)[C@@H](CO)O2)cc1/C=C/Br [BRIVUDINE] | – | – | 27 µM | – | – | 0.05 µM | 170 µM |
| O=c1[nH]c(=O)n([C@H]2C[C@H](O)[C@@H](CO)O2)cc1Br [BROXURIDINE] | – | – | 1.4 µM | – | > 1000 µM | 0.8 µM | – |
| CCc1cn([C@H]2C[C@H](O)[C@@H](CO)O2)c(=O)[nH]c1=O [EDOXUDINE] | – | – | 14.5 µM | – | > 1000 µM | 10 µM | – |

Reference: ChEMBL document CHEMBL1124232, “Synthesis and biological activities of 4-O-(difluoromethyl)-5-substituted-uracil nucleoside analogues” (J Med Chem, 1988)
